Results on one molecule are retold here after paper PMC6777341 (ACS chemical neuroscience, 2017).

The target in series [1] is human NPFF2 receptor (Homo sapiens, UniProt Q9Y5X5). In words: NPFF2 calcium mobilization assay. It counts as cell-based. Particulars: calcium mobilization assay, FF2 cells.
The test system of series [2] is MDCK-MDR1 cells. In words: Bidirectional MDCK-MDR1 permeability assay. It counts as in vitro ADME. In short, it runs like this:
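MDCK-MDR1 cells at passage 5 were grown 3 days on polycarbonate Transwell supports in DMEM/10% FBS, then rinsed and equilibrated 30 min at 37 °C in HBSS with 10 mM HEPES, 0.25% BSA, pH 7.4, and TEER was measured. Test compound at 10 μM was added apically (A-to-B) or basolaterally (B-to-A) at 37 °C with agitation.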

Series [3] has as its target human NPFF1 receptor (Homo sapiens, UniProt Q9GZQ6). The series is described as follows: NPFF1 calcium mobilization assay. It counts as cell-based. Particulars: calcium mobilization assay, NPFF1 cells. On the technique in general: Calcium flux is commonly read through the fluorescence of an indicator in the cells.
For series [4], the target named is human NPFFR1 (Homo sapiens, UniProt Q9GZQ6). The series is described as follows: Lance cAMP assay, NPFFR1-CHO cells. It counts as cell-based. (Changes in cAMP serve as a functional read-out for many G protein-coupled receptors.)
Chain of human NPFFR1 (Q9GZQ6 whole entry): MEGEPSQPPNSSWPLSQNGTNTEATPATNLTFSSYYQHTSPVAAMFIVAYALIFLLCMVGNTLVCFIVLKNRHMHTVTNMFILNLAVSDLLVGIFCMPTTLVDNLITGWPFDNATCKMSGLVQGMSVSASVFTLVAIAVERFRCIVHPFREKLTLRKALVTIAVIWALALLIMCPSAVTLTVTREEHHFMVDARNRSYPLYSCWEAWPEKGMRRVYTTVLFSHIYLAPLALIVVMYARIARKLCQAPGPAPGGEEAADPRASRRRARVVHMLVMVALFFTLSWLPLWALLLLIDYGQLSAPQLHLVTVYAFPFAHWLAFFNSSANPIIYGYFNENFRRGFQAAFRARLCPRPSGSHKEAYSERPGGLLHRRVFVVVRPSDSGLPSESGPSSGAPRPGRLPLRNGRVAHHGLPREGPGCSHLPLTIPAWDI
Series [5] has as its target human NPFFR2 (Homo sapiens, UniProt Q9Y5X5). The series is described as follows: Lance cAMP assay, NPFFR2-CHO cells. It counts as cell-based. The conditions noted are these: cAMP assay, FF2 cells.
Series [6] concerns fentanyl-induced hyperalgesia. In words: Fentanyl-induced hyperalgesia. It counts as in vivo, rat. The conditions noted are these: rats, i.p., day 1 after fentanyl, N=6.

Chain of human NPFF1 receptor (Q9GZQ6 whole entry): as above
Chain of human NPFFR2 (Q9Y5X5 whole entry): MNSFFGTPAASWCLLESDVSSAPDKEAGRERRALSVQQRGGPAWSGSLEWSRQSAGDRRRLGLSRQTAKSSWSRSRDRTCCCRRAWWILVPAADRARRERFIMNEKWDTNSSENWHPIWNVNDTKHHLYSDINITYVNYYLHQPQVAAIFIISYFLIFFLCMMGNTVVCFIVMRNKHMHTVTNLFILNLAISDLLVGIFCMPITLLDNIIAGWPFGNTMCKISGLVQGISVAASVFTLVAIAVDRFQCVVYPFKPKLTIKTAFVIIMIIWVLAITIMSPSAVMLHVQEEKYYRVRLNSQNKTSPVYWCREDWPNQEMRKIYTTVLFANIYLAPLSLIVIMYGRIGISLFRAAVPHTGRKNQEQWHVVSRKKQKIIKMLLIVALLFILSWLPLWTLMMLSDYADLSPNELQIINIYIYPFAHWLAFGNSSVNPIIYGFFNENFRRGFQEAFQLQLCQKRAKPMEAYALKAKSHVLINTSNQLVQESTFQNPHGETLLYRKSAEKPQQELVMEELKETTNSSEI
Chain of human NPFF2 receptor (Q9Y5X5 whole entry): as above

Take `CCCCCNC(=O)[C@@H]1C[C@H](NCc2ccc(OC)cc2)CN1Cc1ccccc1Cl` [Compound 16, (2S,4S)-1-[(2-Chlorophenyl)methyl]-4-{[(4-methoxyphenyl)methyl]amino}-N-pentylpyrrolidine-2-carboxamide]: the “Hill slope of NPFF + compound curve” value in series [1] came to 1.1; in series [3], 1.7; in series [4] (cAMP assay, NPFF1 cells) it was 1.3; in series [5] it was 1.3. In addition, the “rate B to A” value in series [2] (MDCK-MDR1) was 6.7e-06 cm/s. Besides, the “rate apical (A) to basolateral (B)” value in series [2] (MDCK-MDR1) was 7.6e-06 cm/s. Besides, the Pgp substrate status entry in series [2] (as indicated by the efflux ratio) was “not Pgp substrates”. This molecule had a Kb in series [4] of 360 ± 80 nM. Also, the “doses significantly different from vehicle (Bonferroni post hoc)” value in series [6] is “significant differences at 10 and 32 mg/kg”.
